# Measurements published in ChEMBL document CHEMBL3414455, “Boronic species as promising inhibitors of the Staphylococcus aureus NorA efflux pump: study of 6-substituted pyridine-3-boronic acid derivatives” (Eur J Med Chem, 2015).
# Legend:
# Staphylococcus aureus [1] = assay: Antibacterial activity against fluoroquinolone-resistant Staphylococcus aureus 1199B overexpressing NorA after 24 hrs by two fold microdilution method; type: functional
# [2] = target: T1, Quinolone resistance protein NorA (Staphylococcus aureus) (UniProt P0A0J7); assay: Inhibition of NorA in fluoroquinolone-resistant Staphylococcus aureus 1199B assessed as minimum modulatory concentration require to potentiate 16 ug/ml norfloxacin-induced antibacterial activity
# T1 sequence (whole entry): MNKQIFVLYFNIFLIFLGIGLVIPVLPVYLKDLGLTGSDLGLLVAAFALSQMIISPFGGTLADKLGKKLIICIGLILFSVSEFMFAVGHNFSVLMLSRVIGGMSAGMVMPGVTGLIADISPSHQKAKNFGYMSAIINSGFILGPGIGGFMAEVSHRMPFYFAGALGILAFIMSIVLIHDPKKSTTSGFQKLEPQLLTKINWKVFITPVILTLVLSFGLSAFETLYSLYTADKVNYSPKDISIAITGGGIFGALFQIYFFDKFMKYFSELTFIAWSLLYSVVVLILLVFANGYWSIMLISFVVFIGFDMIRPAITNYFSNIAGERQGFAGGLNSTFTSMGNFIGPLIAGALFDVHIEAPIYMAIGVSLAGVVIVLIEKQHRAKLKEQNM
# [3] = target: T1, Quinolone resistance protein NorA (Staphylococcus aureus); assay: Inhibition of NorA in fluoroquinolone-resistant Staphylococcus aureus 1199B assessed as minimum modulatory concentration require to potentiate 4 ug/ml ciprofloxacin-induced antibacterial activity
# [4] = Cytotoxicity against human KB cells assessed as growth inhibition at 10 uM after 72 hrs by MTS assay relative to control; type: cell-based; details: read-out: GI
# Procedure, shortened: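 KB cells were grown in D-MEM with 10% FCS at 37°C under 5% CO2. Compounds in DMSO (1% final) were added 24 h after plating, and cells were exposed for 72 h. MTS was then added for 3 h and absorbance read at 490 nm. Inhibition = (1 − OD treated/OD DMSO control) × 100, in triplicate. Docetaxel 0.15 nM served as positive control.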
# [5] = target: T1, Quinolone resistance protein NorA (Staphylococcus aureus); assay: Inhibition of NorA in fluoroquinolone-resistant Staphylococcus aureus 1199B assessed as minimum modulatory concentration require to potentiate 2 ug/ml ciprofloxacin-induced antibacterial activity
# Staphylococcus aureus [6] = assay: Antibacterial activity against methicillin-susceptible […] Staphylococcus aureus ATCC 25923 after 24 hrs by two fold microdilution method; type: functional; details: ATCC 25923, 24 h
# Procedure, shortened: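 Broth microdilution in Mueller-Hinton broth, about 10^6 CFU/mL per well, inoculum from an 18 h culture at 37°C. Compounds were dissolved in DMSO and tested in twofold serial dilutions, top 128 mg/L, or the highest fully soluble level (at least 16 mg/L). MIC is the lowest concentration giving complete growth inhibition after 24 h at 37°C, read at 620 nm and visually, in duplicate.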
# [7] = Cytotoxicity against human KB cells assessed as growth inhibition at 10^-6 M after 72 hrs by MTS assay relative to control; type: cell-based; details: read-out: GI
# [8] = target: T1, Quinolone resistance protein NorA (Staphylococcus aureus); assay: Inhibition of NorA in fluoroquinolone-resistant Staphylococcus aureus 1199B assessed as increase in ethidium bromide uptake at 20 ug/ml after 20 mins by fluorimetry relative to control
# Procedure, shortened: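 Mid-log cells (overnight culture diluted 20-fold, 3.5 h, 37°C, 130 rpm) resuspended in Mueller-Hinton broth containing 10 mg/L EtBr, 37°C; compound added at 10 min (final 20 mg/L), fluorescence (ex 530/em 600 nm) followed 20 more min; rise over pre-addition baseline; reserpine 5 and 20 µg/mL positive, 1.6% DMSO negative; two or three experiments.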
# [9] = target: T1, Quinolone resistance protein NorA (Staphylococcus aureus); assay: Inhibition of NorA in fluoroquinolone-resistant Staphylococcus aureus 1199B assessed as minimum modulatory concentration require to potentiate 2 ug/ml ciprofloxacin-induced antibacterial activity at MMC relative to control
# [10] = target: ATP-dependent translocase ABCB1 (Homo sapiens, UniProt P08183); assay: Inhibition of MDR1 in human NCI-ADR-RES cells assessed as increase in rhodamine-123 uptake at 1 to 100 uM after 1 hr by fluorescence assay; type: cell-based
# Procedure, shortened: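 NCI/ADR-RES cells (P-gp overexpressing) were seeded at 60,000/well in RPMI. After 24 h they were washed with PBS and given compound (100, 10, 1 µM) plus 12.5 µM rhodamine 123 in FCS-free medium for 1 h at 37°C, 5% CO2. Cells were then washed, lysed in 20 mM Tris pH 7.7 with 0.2% SDS, and fluorescence read at 507/528 nm.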
# Staphylococcus aureus [11] = assay: microbe, parasite or virus in culture; details: 1199B, 24 h
SMILES,MIC (Staphylococcus aureus [1]),MMC [2],MMC [3],"inhibition at 72 h, 10 µM [4]",MMC [5],MIC (Staphylococcus aureus [6]),"inhibition at 72 h, 1 µM [7]",inhibition [8],fold change (FC) [9],inhibition (INH) [10],MIC (Staphylococcus aureus [11])
OB(O)c1ccc(OCCc2ccccc2)nc1,> 128 µg/mL,16 µg/mL,1 µg/mL,28%,65.8 µM,> 128 µg/mL,–,–,–,–,–
COC(=O)[C@H]1[C@H]2C[C@@H]3c4[nH]c5cc(OC)ccc5c4CCN3C[C@H]2C[C@@H](OC(=O)c2cc(OC)c(OC)c(OC)c2)[C@@H]1OC,–,–,–,–,6.57 µM,–,–,–,–,–,–
OB(O)c1ccc(OCCCc2ccccc2)nc1,> 128 µg/mL,8 µg/mL,0.5 µg/mL,83%,15.6 µM,> 128 µg/mL,9%,43%,4,Not Active,–
CCCCCCCOc1ccc(B(O)O)cn1,> 16 µg/mL,8 µg/mL,0.5 µg/mL,73%,33.7 µM,> 16 µg/mL,–,–,–,–,–
OB(O)c1ccc(OCc2ccccc2)nc1,> 128 µg/mL,32 µg/mL,1 µg/mL,–,69.8 µM,> 128 µg/mL,–,–,4,–,–
CCCCOc1ccc(B(O)O)cn1,> 128 µg/mL,64 µg/mL,2 µg/mL,1%,328 µM,> 128 µg/mL,–,–,–,–,–
OB(O)c1ccc(OCc2ccc(F)cc2)nc1,> 128 µg/mL,64 µg/mL,2 µg/mL,8%,130 µM,> 128 µg/mL,–,–,–,–,–
OB(O)c1ccc(OCc2ccc(Cl)cc2)nc1,128 µg/mL,16 µg/mL,1 µg/mL,33%,121 µM,≥ 128 µg/mL,–,–,–,–,–
OB(O)c1ccc(OCc2ccc(Cl)c(Cl)c2)nc1,16 µg/mL,–,0.125 µg/mL,44%,3.35 µM,–,0%,–,–,–,–
CCCOc1ccc(B(O)O)cn1,> 128 µg/mL,> 128 µg/mL,4 µg/mL,0%,> 128 µg/mL,> 128 µg/mL,–,–,–,–,–
CC1(C)S[C@@H]2[C@H](NC(=O)[C@H](N)c3ccccc3)C(=O)N2[C@H]1C(=O)O [AMPICILLIN],–,–,–,–,–,0.25 µg/mL,–,–,–,–,–
OB(O)c1ccc(OCc2ccc3c(c2)OCO3)nc1,> 128 µg/mL,–,64 µg/mL,0%,–,> 128 µg/mL,–,–,–,–,–
OB(O)c1ccc(Oc2ccc(Cl)cc2Cl)nc1,128 µg/mL,32 µg/mL,1 µg/mL,1%,56.4 µM,–,–,–,–,–,–
OB(O)c1ccc(Oc2ccccc2)nc1,> 128 µg/mL,128 µg/mL,2 µg/mL,14%,298 µM,> 128 µg/mL,–,–,–,–,–
OB(O)c1cncc(OCc2ccccc2)c1,> 128 µg/mL,–,8 µg/mL,0%,> 128 µg/mL,> 128 µg/mL,–,–,–,–,–
COc1cc(COc2ccc(B(O)O)cn2)cc(OC)c1OC,> 128 µg/mL,–,8 µg/mL,3%,–,> 128 µg/mL,–,–,–,–,–
CCCCCOc1ccc(B(O)O)cn1,> 128 µg/mL,64 µg/mL,2 µg/mL,16%,306 µM,> 128 µg/mL,–,–,–,–,–
OB(O)c1ccc(OCCCCCc2ccccc2)nc1,16 µg/mL,–,2 µg/mL,60%,14 µM,–,6%,–,–,–,–
Cc1cc(B(O)O)cnc1OCc1ccccc1,> 128 µg/mL,8 µg/mL,4 µg/mL,15%,65.8 µM,–,–,–,–,–,–
OB(O)c1ccc(OCCCCCCCc2ccccc2)nc1,> 16 µg/mL,–,0.5 µg/mL,62%,12.8 µM,> 16 µg/mL,–,–,–,–,–
OB(O)c1ccc(SCc2ccccc2)nc1,64 µg/mL,16 µg/mL,0.5 µg/mL,8%,65.3 µM,64 µg/mL,–,–,–,–,–
CCn1cc(C(=O)O)c(=O)c2cc(F)c(N3CCNCC3)cc21 [NORFLOXACIN],64 µg/mL,–,–,–,–,–,–,–,–,–,–
OB(O)c1ccc(OCCCCc2ccccc2)nc1,32 µg/mL,8 µg/mL,0.25 µg/mL,13%,14.8 µM,64 µg/mL,–,42%,4,Not Active,–
OB(O)c1ccc(NCc2ccccc2)nc1,> 128 µg/mL,–,32 µg/mL,0%,561 µM,> 128 µg/mL,–,–,–,–,–
CCCCCCCCCCCCOc1ccc(B(O)O)cn1,> 16 µg/mL,–,> 16 µg/mL,13%,> 16 µg/mL,> 16 µg/mL,–,–,–,–,–
CCCCCCOc1ccc(B(O)O)cn1,> 128 µg/mL,16 µg/mL,2 µg/mL,46%,71.7 µM,–,–,–,–,–,–
O=C(O)c1cn(C2CC2)c2cc(N3CCNCC3)c(F)cc2c1=O [CIPROFLOXACIN],8 µg/mL,–,–,–,–,–,–,–,–,–,0.5 µg/mL
OB(O)c1ccc(OCCCCCCc2ccccc2)nc1,> 16 µg/mL,–,0.5 µg/mL,46%,13.4 µM,> 16 µg/mL,–,–,–,–,–
